For assay [1], the system named is JC polyomavirus. In words: Antiviral activity against JC polyomavirus Mad1-SVEdelta infected in SVG-A cells assessed as viral infectivity level pre-incubated for 0.5 hrs with 25 uM compound before viral infection for 72 hrs by flow cytometry relative to DMSO control. It counts as functional. A general note: Flow cytometry measures light scatter and fluorescence of single cells or particles in a stream.

Assay [2] deals with JC polyomavirus. Description: Antiviral activity against JC polyomavirus Mad1-SVEdelta infected in SVG-A cells assessed as reduction in viral infectivity pre-incubated for 0.5 hrs with compound before viral infection for 72 hrs by flow cytometry. The assay is classed as functional, cell-based. An outline of the steps: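 JCPyV infection of SVG-A cells (1 × 10^5 per well, seeded overnight at 37°C) after 0.5 h pretreatment with compound from 1:2 serial dilutions of a 2500x DMSO stock, final DMSO 0.04%. Virus at MOI 0.25 with compound present for 72 h. Cells fixed in 4% PFA and permeabilized in 1% Triton X-100. Stained with Alexa Fluor-labeled anti-VP1 antibody, infected cells scored by flow cytometry. IC50 from three independent experiments.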

Assay [3] concerns Human papillomavirus type 16. In words: Antiviral activity against HPV16 pseudovirus expressing HcRed reporter infected in HeLa-M cells assessed as reduction in viral infectivity pre-incubated for 0.5 hrs with compound before viral infection for 72 hrs by flow cytometry. It counts as functional, organism-based. Conditions: Human papillomavirus 16, HeLaM. In outline: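 HeLa M cells in DMEM with 10% FBS and 10 mM Hepes pH 7.5, pretreated with compound from 1:2 serial dilutions of a 2500x DMSO stock, final DMSO 0.04%. Challenged with HcRed-reporter HPV16 pseudovirus. Cells fixed in 4% PFA and HcRed-positive cells scored by flow cytometry. IC50 from three independent experiments.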

Assay [4] concerns JC polyomavirus. In words: Potency index, ratio of IC50 for Retro-2(cycl) to IC50 for test compound against JC polyomavirus Mad1-SVEdelta infected in SVG-A cells assessed as reduction in viral infectivity pre-incubated for 0.5 hrs with compound before viral infection for 72 hrs by flow cytometry. It counts as functional.
The test system of assay [5] is JC polyomavirus. In words: Inhibition of retrograde transport of JC polyomavirus Mad1-SVEdelta infected in SVG-A cells assessed as reduction in co-localization of viral capsid protein VP1 and ER protein PDI pre-incubated for 0.5 hrs with compound before viral infection for 1 hr followed by incubation with compound at 0.05 mM for 8 hrs by proximity ligation assay. The assay is classed as functional, cell-based. An outline of the steps:
(§1)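 SVG-A cells in MEM with 10% FBS were pretreated 0.5 h, then given JCPyV Mad1-SVEΔ at MOI 100 for 1 h at 37°C. After washing, compound (0.05 or 0.1 mM) or vehicle was re-added for 8 h at 37°C. Cells were fixed (4% PFA), permeabilised (0.5% Triton, 0.5 h) and blocked (5% donkey serum), then stained overnight at 4°C with rabbit anti-VP1 (1:1,000) plus mouse anti-PDI (1:100). Read-out: proximity ligation, confocal maximal z-projections.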

The test system of assay [6] is Human papillomavirus type 16. In words: Inhibition of retrograde transport of HPV16 pseudovirus expressing HcRed reporter infected in SVG-A cells assessed as reduction in co-localization of viral capsid protein L1 and golgi protein TGN46 pre-incubated for 0.5 hrs with compound before viral infection for 1 hr followed by incubation with compound at 0.05 mM for 16 hrs by proximity ligation assay. It counts as functional, organism-based. Conditions: Human papillomavirus 16.

Assay [7] concerns JC polyomavirus. Description: Inhibition of retrograde transport of JC polyomavirus Mad1-SVEdelta infected in SVG-A cells assessed as reduction in co-localization of viral capsid protein VP1 and ER protein PDI pre-incubated for 0.5 hrs with compound before viral infection for 1 hr followed by incubation with compound at 0.1 mM for 8 hrs by proximity ligation assay. It counts as functional, cell-based. In outline:
as §1

For assay [8], the system named is Human papillomavirus type 16. Description: Inhibition of retrograde transport of HPV16 pseudovirus expressing HcRed reporter infected in SVG-A cells assessed as reduction in co-localization of viral capsid protein L1 and golgi protein TGN46 pre-incubated for 0.5 hrs with compound before viral infection for 1 hr followed by incubation with compound at 0.1 mM for 16 hrs by proximity ligation assay. Conditions: Human papillomavirus 16. It counts as functional, organism-based.

The structures appear in SMILES notation. Calls of active or inactive are those of the source. The calls are words filed in the database; no cut-off is given here.

Experimental findings from ChEMBL document CHEMBL3351579, “Structural optimization of a retrograde trafficking inhibitor that protects cells from infections by human polyoma- and papillomaviruses” (Bioorg Med Chem, 2014) are described below.

Regarding `CCc1ccc(C2Nc3ccccc3C(=O)N2Cc2ccccc2)s1` (racemic), the Activity with JC polyomavirus [1] is 13.3%.
Same read-out and setting: the figure for `CCc1ccc(C2N(Cc3ccc(F)cc3)C(=O)c3ccccc3N2C)s1` (configuration not stated) is 60%.
As for `CCc1ccc(C2Nc3cc(F)ccc3C(=O)N2Cc2ccc(F)cc2)s1` (racemic), the Activity in the assay with JC polyomavirus [1] is reported as 8.82%.
On the same count and under the same terms, the figure for `CCCN1C(=O)c2ccccc2NC1c1ccc(CC)s1` (racemic) is 76.4%; for `CCc1ccc(C2Nc3ccc(C)cc3C(=O)N2Cc2ccc(F)cc2)s1` (racemic) it is 8.34%; for `CCc1ccc(C2Nc3ccccc3C(=O)N2C(C)C)s1` (racemic) it is 69.9%.
On the same count and under the same terms, then `CCc1ccc(C2Nc3cc(Cl)ccc3C(=O)N2Cc2ccc(F)cc2)s1` (racemic), with 21.3%; and `CCc1ccc(C2Nc3ccccc3C(=O)N2Cc2ccc(F)cc2)s1` (racemic), with 7.62%; and `CCc1ccc(C2Nc3ccccc3C(=O)N2C2CCCCC2)s1` (racemic), with 45.7%.
On the same count and under the same terms, then `CCCCNc1ccc2c(c1)C(=O)N(Cc1ccc(F)cc1)C(c1ccc(CC)s1)N2` (configuration not stated), with 71%.
With `CCc1ccc(C2Nc3ccc(F)cc3C(=O)N2Cc2ccc(F)cc2)s1` (racemic), the half-inhibitory concentration (IC50) with JC polyomavirus [2] amounted to 8.1 µM; in assay [3], 24 µM. Further, in the assay with JC polyomavirus [1], the Activity stood at 4.45%. For the same compound, the “Ratio IC50” value in the assay with JC polyomavirus [4] worked out at 6.7. Also, the inhibition entry (with JC polyomavirus [5]; in assay [6]) was “Active” in each case.
With `CCc1ccc(-c2nc3ccccc3c(=O)n2Cc2ccc(F)cc2)s1`, the Activity in the assay with JC polyomavirus [1] worked out at 63.3%.
For the compound `CCc1ccc(C2Nc3ccccc3C(=O)N2Cc2ccc([N+](=O)[O-])cc2)s1` (racemic), in the assay on JC polyomavirus [1], the Activity was determined as 30.6%.
Still for that read-out and setting: the figure for `Cc1ccc(C2Nc3ccccc3C(=O)N2c2ccccc2)o1` (racemic) is 64.4%.
Same read-out and setting: the figure for `CCc1ccc(C2Nc3ccccc3C(=O)N2Cc2cccc([N+](=O)[O-])c2)s1` (racemic) is 44.5%.
Same read-out and setting: the figure for `CCCCN1C(=O)c2ccccc2NC1c1ccc(CC)s1` (racemic) is 42.4%; for `CCc1ccc(C2Nc3cc(C)ccc3C(=O)N2Cc2ccc(F)cc2)s1` (racemic) it is 67.1%; for `CCc1ccc(C2Nc3cccc(C)c3C(=O)N2Cc2ccc(F)cc2)s1` (racemic) it is 10.2%.
Regarding `CCc1ccc(C2Nc3ccccc3C(=O)N2CCc2ccccc2)s1` (racemic), the Activity in the assay on JC polyomavirus [1] amounted to 50.4%.
On the same count and under the same terms, the figure for `Cc1ccsc1C1Nc2ccccc2C(=O)N1c1ccccc1` (racemic) is 76.4%; for `CCc1ccc(C2Nc3ccccc3C(=O)N2Cc2ccccc2OC)s1` (racemic) it is 13.7%; for `CCc1ccc(C2Nc3ccc(Cl)cc3C(=O)N2Cc2ccc(F)cc2)s1` (racemic) it is 13.7%.
Same read-out and setting: then `CCc1ccc(C2Nc3ccccc3C(=O)N2c2ccccc2)s1` (racemic), with 47.8%; and `CCc1ccc(C2Nc3c(C)cccc3C(=O)N2Cc2ccc(F)cc2)s1` (racemic), with 44.5%.
In the case of `Cc1ccc(C2Nc3ccccc3C(=O)N2c2ccccc2)s1` (racemic), the concentration for half-maximal inhibition (IC50) in the assay on JC polyomavirus [2] is 54 µM; in assay [3] it was 160 µM. Further, the Activity with JC polyomavirus [1] is recorded as 57.5%. Also, the inhibition result (with JC polyomavirus [7]; in assay [8]) was “Active” throughout.
In the case of `CCc1ccc(C2Nc3ccccc3C(=O)N2Cc2cccc(F)c2)s1` (racemic), the Activity with JC polyomavirus [1] came out at 14%.
On the same count and under the same terms, then `CCc1ccc(C2Nc3ccccc3C(=O)N2[C@@H](C)c2ccccc2)s1` (mixture of isomers), with 32.4%; and `CCc1ccc(C2Nc3ccccc3C(=O)N2[C@H](C)c2ccccc2)s1` (mixture of isomers), with 52.7%.
On the same count and under the same terms, the figure for `O=C1c2ccccc2NC(c2cccs2)N1c1ccccc1` (racemic) is 81.1%; for `CCc1ccc(C2NC(=O)c3ccccc3N2)s1` (racemic) it is 41.4%; for `CCc1ccc(C2Nc3ccccc3C(=O)N2Cc2cccc3ccccc23)s1` (racemic) it is 14.5%.
Regarding `O=C1c2ccccc2NC(c2ccc[nH]2)N1c1ccccc1` (racemic), in the assay on JC polyomavirus [1], the Activity was 92.4%.
For `CCc1ccc(C2Nc3ccccc3C(=O)N2Cc2ccc(OC)cc2OC)s1` (racemic), the Activity with JC polyomavirus [1] is 16.4%.
For `CCc1ccc(C2Nc3ccccc3C(=O)N2Cc2ccc(OC)cc2)s1` (racemic), the Activity in the assay with JC polyomavirus [1] worked out at 21.2%.
As to `O=C1c2ccccc2NC(c2cc3ccccc3s2)N1c1ccccc1` (racemic), the Activity in the assay with JC polyomavirus [1] was 95.3%.
On the same count and under the same terms, then `CCc1ccc(C2Nc3ccccc3C(=O)N2Cc2cccc(OC)c2)s1` (racemic), with 27.5%; and `O=C1c2ccccc2NC(c2ccco2)N1c1ccccc1` (racemic), with 69.9%.
Consider `Cc1csc(C2Nc3ccccc3C(=O)N2c2ccccc2)c1` (racemic), for which the Activity in the assay with JC polyomavirus [1] stood at 55.6%.

The IC50 is the concentration that inhibits the measured activity by half.
